KCNQ1 act: potentiates or activates the human KCNQ1 potassium channel; P51787; CHO-K1 KCNQ1, thallium flux FluxOR fluorescence; active compounds read high; B-score at 10 µM; hit rate 0.35% among 310,000; AID 2648;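 active means fluorescence ratio B-score, a plate-corrected score, at least three library SD, with initial intensity B-score within 5 SD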
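System: CHO-K1 cells stably expressing KCNQ1 / Medium: assay buffer for compound exposure, DMSO matched across wells / Reagent: thallium- and potassium-containing depolarizing buffer / Compound: one concentration, matched DMSO / Incubation: 20 min compound pretreatment at room temperature / Measured by: kinetic FluxOR fluorescence, 10 s baseline plus 110 s post-stimulus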
KCNK3 inh: human KCNK3 channel inhibition, primary screen | O14649 | CHO-KCNK3 thallium flux, FluxOR fluorescence; active compounds read low | B-score at 10 µM | hit rate 0.84% among 340,000 | AID 602410;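 active means B-score under library mean minus 4 SD, starting fluorescence ratio at most library mean plus 5 SD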;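 further: more negative B-score means stronger inhibition of thallium flux through KCNK3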
hERG rescue: hERG (human) protection from proarrhythmic block. activation (rescue from dofetilide block), less the hit threshold, % at 10 µM. hit rate 0.51% among 310,000. CHO-hERG, FluxOR thallium flux, dofetilide IC70 present;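 active means activation above the mean of controls blocked by dofetilide plus 5 SD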;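 further: thallium influx through hERG after potassium depolarization seen as dye fluorescence rise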
KCNK9 inh: inhibitors of human KCNK9 two-pore domain potassium channel; B-score at 10 µM; AID 488922; hit rate 1.2% among 310,000; HEK293 KCNK9, FluxOR thallium flux fluorescence; active compounds read low;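 active means ratio B-score over 3 SD below the library mean, with starting fluorescence within 5 SD of its mean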;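 further: negative B-score means less thallium flux so channel inhibition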
Target sequence (Q9NPC2 whole entry, looked up, the tested form may be a part): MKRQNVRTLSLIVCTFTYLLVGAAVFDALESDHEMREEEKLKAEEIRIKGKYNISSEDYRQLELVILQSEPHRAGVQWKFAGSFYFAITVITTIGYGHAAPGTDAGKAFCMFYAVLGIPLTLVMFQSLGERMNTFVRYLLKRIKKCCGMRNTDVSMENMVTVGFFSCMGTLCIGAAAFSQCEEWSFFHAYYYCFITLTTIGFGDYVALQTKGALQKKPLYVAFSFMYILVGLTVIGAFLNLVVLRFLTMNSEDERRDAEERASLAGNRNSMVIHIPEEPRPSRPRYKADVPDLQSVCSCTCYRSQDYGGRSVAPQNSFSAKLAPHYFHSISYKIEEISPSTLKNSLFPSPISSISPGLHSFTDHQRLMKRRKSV
Kir21 block: inhibitors of mouse Kir2.1 inward-rectifier potassium channel. P35561. AID 1672. B-score at 10 µM. hit rate 0.85% among 310,000. HEK293-Kir2.1, FluxOR thallium flux fluorescence; active compounds read low;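 active means fluorescence ratio B-score at or below minus 3 SD of library scores, with starting-brightness B-score within 2 SD, cut at about -4.2 in these data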;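 further: channel flux triggered by added potassium and thallium sulfate stimulus; B-score of peak minus minimum fluorescence over baseline after thallium stimulus; more negative B-score means stronger Kir2.1 block with less thallium influx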
KCNQ1 block: blocks the human KCNQ1 potassium channel | P51787 | B-score at 10 µM | hit rate 1.3% among 310,000 | CHO-K1 KCNQ1, FluxOR thallium flux fluorescence; active compounds read high;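 active means compounds whose thallium flux B-score, printed positive for inhibition, exceeds three library SD while starting fluorescence stays within three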;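 further: channel opened by potassium depolarization with thallium stimulus after 20 min compound exposure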
* = called active by the depositor; i = inactive; nt = not tested or not shown. The list is not random: actives were taken first. Their share in the collection is about 3.7%.

SMILES	KCNQ1 act	KCNK3 inh	hERG rescue	KCNK9 inh	Kir21 block	KCNQ1 block
COc1ccc2[nH]c3c(N4CC(C)OC(C)C4)ncnc3c2c1 (centres undefined)	i	nt	-11	i	2.5	i
CCOc1cc(/C=N/NC(=O)CNc2cccc(C)c2)ccc1OC(=O)c1ccccc1	i	i	-7	i	-0.68	i
Oc1ccc(C[C@H]2CNC(=S)N2CC2CCCN2C[C@H](Cc2ccc(O)cc2)N2C[C@H](Cc3ccccc3)N(CC3CCCCC3)C2=S)cc1 (some centres undefined)	nt	i	nt	nt	nt	nt
N#C/C(=C/c1ccc(-c2ccc(S(=O)(=O)N3CCOCC3)cc2)o1)C(=O)NC1CC1	nt	i	nt	nt	nt	nt
C=CC[C@H]1CC(C)=C[C@H](CC=C)N1C(=O)c1cc(COc2ccccc2SC)on1	i	i	-13	i	-1.6	8*
O=C(OCC(=O)N(C1CCCCC1)C1CCCCC1)c1ccc(O)cc1	i	i	-5	i	-1.8	i
COC(=O)C1=C(C(=O)OC)[C@@H]2N(Cc3ccccc3)c3ccccc3[C@@]23C[C@@H](C(=O)OC)N(C(=O)C2CCC2)C3=N1	i	nt	-5	-7.7*	-1.7	i
O=C(Nc1c2c(nn1-c1ccccc1)CS(=O)(=O)C2)c1cc2ccccc2o1	i	i	-7	i	0.22	i
CN(Cc1ccccc1)C(=S)NC(=O)c1cccs1	39*	i	-1	i	-1.2	i
C=CCNCCOc1ccccc1-c1ccccc1	i	i	-3	i	-1.3	i
O=C(NN=C1CCCC1)c1[nH]c2ccc(Cl)cc2c1-c1ccccc1	i	i	-10	i	-1.8	6*
C=CCOC(=O)/C=C/C(=O)NC(N)=O	i	i	-13	i	-0.07	i
CCc1cc(C(=O)NC2CCCc3c2cnn3-c2cccc(C)c2C)n(C)n1 (centres undefined)	i	nt	-16	i	-0.56	11*
CCOc1cc(C(c2c(C)[nH][nH]c2=O)c2c(C)[nH][nH]c2=O)ccc1OCc1ccc([N+](=O)[O-])cc1	i	i	-6	i	-5.7*	i
Cc1ccc(NC(=O)Nc2ccccc2F)cc1S(=O)(=O)N1CCOCC1	nt	-10*	nt	nt	nt	nt
Cc1ccc(C2SCCN2C(=O)c2ccc([N+](=O)[O-])cc2)cc1 (centres undefined)	i	i	-11	i	-6.5*	i
O=C(NC(=S)N1CCN(c2ccc(Cl)cc2[N+](=O)[O-])CC1)c1cccs1	20*	i	6.3*	i	-0.51	i
O=C(COc1ccc(Cl)cc1Cl)NC(=S)N1CCCc2ccccc21	i	i	13*	i	0.04	i
COc1ccc(N2C(=O)c3cccc4c(N(C)CCO)ccc(c34)C2=O)cc1	i	i	-12	i	0.14	7*
Cc1ccc2cccc(S(=O)(=O)Nc3ccc4c(c3)OCO4)c2n1	i	i	-10	i	-5.3*	i
CC(C)OC(=O)CSc1nc(C(C)C)nc2ccccc12	i	i	-13	i	-1.4	i
CCCN1C=CC(=C/C=C(\C#N)C(=O)OCC)C=C1	i	nt	-30	i	-6.4	12*
COC(=O)c1ccc(NC(=O)c2ccc(NS(=O)(=O)c3cccc4cccnc34)cc2)cc1	i	i	0	i	-0.6	i
CCCOc1ccc(CNC(=S)Nc2ccccc2)cc1Cl	i	i	-13	i	0.06	i
COc1c2ccc(OCC/C(C)=C/C(=O)C=C(C)C)cc2nc2occc12	nt	i	nt	nt	nt	nt
SMILES	KCNQ1 act	KCNK3 inh	hERG rescue	KCNK9 inh	Kir21 block	KCNQ1 block
COc1ccccc1CCN1CCCC(CN(C)Cc2ccc(OCCO)cc2)C1 (centres undefined)	i	i	-10	i	0.62	i
CCOC(=O)c1c(-c2ccccc2)oc2ccc(O)c(CN3CCCC3)c12	i	i	-17	i	-12*	i
CCN(Cc1ccccc1)C1CCN(Cc2ccc(SC)cc2)CC1	i	i	-9	i	-4.6*	i
CCCCC(=O)NN(C)c1nc(-c2ccccc2)nnc1C(F)(F)F	i	i	-2	i	-0.15	i
NC(=S)NN=C(c1ccc(F)cc1)C1CC1	nt	i	nt	nt	nt	nt
CS(=O)(=O)c1ccc(C(=O)OCc2nnc(-c3ccccc3)o2)cc1[N+](=O)[O-]	21*	i	-17	i	0	i
CC(NC(=O)c1ccc(OC2CCN(Cc3ccccn3)CC2)cc1)c1nccs1 (centres undefined)	i	i	-5	i	-0.4	i
Cc1cc(C)cc(-n2ncc3c2CCCC3NC(=O)c2csnn2)c1 (centres undefined)	i	i	36*	i	-0.14	i
COc1ccc2oc(C(=O)N(Cc3ccco3)Cc3cccs3)c(C)c2c1	i	i	-17	i	-2.3	9*
O=C(CNC(=O)c1ccccc1)NCc1ccc(Cl)cc1	18*	i	28*	i	0.06	i
Clc1ccc(-c2nc3ccccc3nc2-c2ccccc2)cc1	i	i	-3	i	1	i
O=C(NC1CC1)C1CCC(=O)N1C1CCCC1 (centres undefined)	i	i	5.2*	i	-1.1	i
Cc1ccc(NC(=O)CSCc2cc(=O)n3ccsc3n2)cc1	i	i	-5	i	0.04	i
CC1CCN(C(=S)c2cn(Cc3ccccc3F)c3ccccc23)CC1	i	i	-13	-6.6*	2.5	i
COc1cccc2sc(Nc3nc(-c4ccccn4)cs3)nc12	33*	i	24*	-6.9*	-0.65	i
Cc1ccccc1C(=O)Nc1ccccc1NC(=O)c1ccccc1Br	i	i	-10	i	-1	i
Cc1ccccc1-n1c(C)cc(/C=N/NC(=O)c2ccncc2)c1C	11*	i	-14	i	0.3	i
O=C(CNS(=O)(=O)c1c(Cl)cccc1Cl)N1CCCCCC1	i	i	-2	i	-4.6*	i
O=C(COC(=O)c1c2c(nc3ccccc13)/C(=C\c1ccco1)CC2)NC1CCCC1	nt	-9.4*	nt	nt	nt	nt
O=C(NCc1ccccc1)C(=O)NCC1OCCN1C(=O)c1ccc(Cl)cc1 (centres undefined)	i	i	-2	i	-0.67	i
O=C(NCCc1csc(-c2cccnc2)n1)c1ccccc1Br	i	i	-6	i	-1.1	i
O=C(NC(=S)Nc1ccccc1N1CCOCC1)c1ccco1	i	i	-9	i	0.83	i
COc1ccc([C@@H]2C=C(C(=O)O)O[C@H](OCCCCO)C2)cc1	i	i	-10	i	0.39	i
Cc1cccc(C(=O)NNC(=S)NC(=O)c2ccccc2)c1	23*	i	-1	i	1.3	i

Compound activity from PubChem.
